Reference: ChEMBL document CHEMBL2331336, “Discovery and structure-activity relationship of 1,3-cyclohexyl amide derivatives as novel mGluR5 negative allosteric modulators” (Bioorg Med Chem Lett, 2013)
Values after ≈ are worked out from the molar mass of the structure shown. Active and inactive are the calls of the source. The calls are words filed in the database; no cut-off is given here.

Columns and labels:
[1] = tested on: Rattus norvegicus; assay: AUC ( 0 to infinity) in Sprague-Dawley rat at 2 mg/kg, po; type: ADME, organism-based, Plasma; set-up: dose 2 mg/kg, route oral, time infinity; details: in vivo
In short: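 Sprague-Dawley rats (n = 2), cross-over design with 24 h washout between routes; 2 mg/kg oral in 20% hydroxypropyl-β-cyclodextrin in water; plasma AUC0-inf derived from concentration–time profile.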

[2] = Ratio of fraction unbound in brain to plasma of CD-1 mouse brain at 10 mg/kg, sc at 1 hr; type: ADME, organism-based; set-up: dose 10 mg/kg, route subcutaneous; details: in vivo
In short: (§1)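 CD-1 mice (n = 2), 10 mg/kg SC in 20% hydroxypropyl-β-cyclodextrin in water. Brain and plasma sampled at 1 h; averages reported. Quantification limits were 2 ng/g for brain and 2 ng/mL for plasma. Kupp is the ratio of unbound brain to unbound plasma concentration.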

[3] = tested on: Rattus norvegicus; assay: Plasma clearance in Sprague-Dawley rat at 1 mg/kg, iv or 2 mg/kg, po relative to hepatic blood flow; type: ADME, organism-based; details: in vivo
In short: (§2)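 Sprague-Dawley rats (n = 2) dosed in a cross-over design with a 24 h washout: 1 mg/kg IV and 2 mg/kg PO in 20% hydroxypropyl-β-cyclodextrin in water. Rat hepatic blood flow was taken as 20 mL/min.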

[4] = tested on: Rattus norvegicus; assay: Bioavailability in Sprague-Dawley rat at 1 mg/kg, iv or 2 mg/kg, po; type: ADME, organism-based; details: in vivo; in short: as §2
[5] = tested on: Rattus norvegicus; assay: AUC ( 0 to infinity) in Sprague-Dawley rat at 1 mg/kg, iv; type: ADME, organism-based, Plasma; set-up: time infinity, dose 1 mg/kg, route intravenous; details: in vivo
In short: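 Sprague-Dawley rats (n = 2), cross-over design with 24 h washout between routes; 1 mg/kg iv in 20% hydroxypropyl-β-cyclodextrin in water; plasma AUC0-inf derived from concentration–time profile.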

[6] = Half life in Sprague-Dawley rat at 1 mg/kg, iv or 2 mg/kg, po; type: ADME, organism-based; details: in vivo; in short: as §2
[7] = Volume of distribution at steady state in Sprague-Dawley rat at 1 mg/kg, iv or 2 mg/kg, po; type: ADME, organism-based; details: in vivo, read-out: Vdss; in short: as §2
[8] = Plasma clearance in Sprague-Dawley rat at 1 mg/kg, iv or 2 mg/kg, po; type: ADME, organism-based; in short: as §2
[9] = Cmax in Sprague-Dawley rat at 1 mg/kg, iv or 2 mg/kg, po; type: ADME, organism-based; details: in vivo; in short: as §2
[10] = Tmax in Sprague-Dawley rat at 1 mg/kg, iv or 2 mg/kg, po; type: ADME, organism-based; details: in vivo; in short: as §2
[11] = Ratio of drug uptake in brain to plasma of CD-1 mouse at 10 mg/kg, sc at 1 hr; type: ADME, organism-based; set-up: dose 10 mg/kg, route subcutaneous; details: read-out: BPR; in short: as §1
[12] = Drug uptake in CD-1 mouse brain at 10 mg/kg, sc at 1 hr; type: ADME, organism-based; set-up: dose 10 mg/kg, route subcutaneous; details: read-out: Drug uptake; in short: as §1
[13] = Plasma concentration in CD-1 mouse at 10 mg/kg, sc at 1 hr; type: ADME, organism-based; set-up: dose 10 mg/kg, route subcutaneous; in short: as §1
[14] = tested on: Plasma; assay: Fraction unbound in mouse plasma; type: ADME, cell-free
[15] = Fraction unbound in mouse brain; type: ADME, tissue-based
[16] = tested on: Plasma; assay: Fraction unbound in rat plasma; type: ADME, cell-free
[17] = Fraction unbound in rat brain; type: ADME, tissue-based
[18] = Partition co-efficient, log D at pH 7.4 of the compound by shake flask method; type: physicochemical; details: buffer
[19] = Kinetic solubility of the compound in potassium phosphate buffer after 4 hrs; type: physicochemical; details: read-out: Kinetic_solubility
In short: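 Kinetic solubility: compound from 10 mM DMSO stock diluted into 25 mM potassium phosphate buffer and shaken 4 h. Supernatant analyzed by UPLC with PDA detection at 254 nm.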

[20] = tested on: Liver microsomes; assay: Intrinsic clearance in rat liver microsomes; type: ADME, Microsome
[21] = Plasma protein binding in human; type: ADME, cell-free; details: read-out: PPB (converted)
[22] = tested on: Liver; assay: Intrinsic clearance in mouse liver microsomes; type: ADME, Microsome
[23] = tested on: Liver microsomes; assay: Intrinsic clearance in human liver microsomes; type: ADME, Microsome; set-up: unit not given here
[24] = molecular target: T1, Metabotropic glutamate receptor 1 (Rattus norvegicus, UniProt P23385); assay: Agonist activity at rat mGluR1 expressed in HEK293 cells assessed as Ca2+ mobilization by FLIPR assay; type: functional, cell-based
In short: (§3)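 Rat mGluR1 stably in HEK293 cells (1.5% calf serum medium), seeded 24 h earlier, Fluo-4 loaded 1 h at 37 °C in HBSS/HEPES pH 7.4 with probenecid. Curves fitted with Hill equation.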

[25] = molecular target: T1, Metabotropic glutamate receptor 1; assay: Antagonist activity at rat mGluR1 expressed in HEK293 cells assessed as inhibition of Ca2+ mobilization by FLIPR assay; type: functional, cell-based; in short: as §3
[26] = molecular target: T2, Metabotropic glutamate receptor 5 (Homo sapiens, UniProt P41594); assay: Displacement of [3H]-ABP688 from human mGluR5 expressed in HEK293 cells after 60 mins by scintillation counting; type: cell-based
[27] = molecular target: T2, Metabotropic glutamate receptor 5; assay: Antagonist activity at human mGluR5 expressed in HEK293 cells assessed as inhibition of Ca2+ mobilization by FLIPR assay; type: functional, cell-based
[28] = tested on: Mus musculus; assay: Anxiolytic-like activity in mouse at 30 mg/kg, sc measured after 1 hr by marble burying test; type: functional, organism-based; set-up: dose 30 mg/kg
In short: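 Male CD-1 mice, n = 12 per group, given 3, 10 or 30 mg/kg sc in 20% HPβCD (5 mL/kg); buspirone 10 mg/kg sc in water as positive control. Mice were placed singly in cages for a 30 min session, and marbles buried out of 20 were counted. One-way ANOVA with Dunnett's test.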

[29] = Ratio of drug uptake in brain to plasma of CD-1 mouse at 10 mg/kg, po at 1 hr; type: ADME, organism-based; set-up: dose 10 mg/kg, route oral; details: read-out: BPR
[30] = Plasma concentration in CD-1 mouse at 10 mg/kg, po at 1 hr; type: ADME, organism-based; set-up: dose 10 mg/kg, route oral
[31] = Drug uptake in CD-1 mouse brain at 10 mg/kg, po at 1 hr; type: ADME, organism-based; set-up: dose 10 mg/kg, route oral; details: read-out: Drug uptake
[32] = Ratio of drug uptake in brain to plasma of Sprague-Dawley rat at 10 mg/kg, po at 1 hr; type: ADME, organism-based; set-up: dose 10 mg/kg, route oral; details: read-out: BPR
[33] = Plasma concentration in Sprague-Dawley rat at 10 mg/kg, po at 1 hr; type: ADME, organism-based; set-up: dose 10 mg/kg, route oral
[34] = Drug uptake in Sprague-Dawley rat brain at 10 mg/kg, po at 1 hr; type: ADME, organism-based; set-up: dose 10 mg/kg, route oral; details: read-out: Drug uptake

T1 sequence (P23385 whole entry): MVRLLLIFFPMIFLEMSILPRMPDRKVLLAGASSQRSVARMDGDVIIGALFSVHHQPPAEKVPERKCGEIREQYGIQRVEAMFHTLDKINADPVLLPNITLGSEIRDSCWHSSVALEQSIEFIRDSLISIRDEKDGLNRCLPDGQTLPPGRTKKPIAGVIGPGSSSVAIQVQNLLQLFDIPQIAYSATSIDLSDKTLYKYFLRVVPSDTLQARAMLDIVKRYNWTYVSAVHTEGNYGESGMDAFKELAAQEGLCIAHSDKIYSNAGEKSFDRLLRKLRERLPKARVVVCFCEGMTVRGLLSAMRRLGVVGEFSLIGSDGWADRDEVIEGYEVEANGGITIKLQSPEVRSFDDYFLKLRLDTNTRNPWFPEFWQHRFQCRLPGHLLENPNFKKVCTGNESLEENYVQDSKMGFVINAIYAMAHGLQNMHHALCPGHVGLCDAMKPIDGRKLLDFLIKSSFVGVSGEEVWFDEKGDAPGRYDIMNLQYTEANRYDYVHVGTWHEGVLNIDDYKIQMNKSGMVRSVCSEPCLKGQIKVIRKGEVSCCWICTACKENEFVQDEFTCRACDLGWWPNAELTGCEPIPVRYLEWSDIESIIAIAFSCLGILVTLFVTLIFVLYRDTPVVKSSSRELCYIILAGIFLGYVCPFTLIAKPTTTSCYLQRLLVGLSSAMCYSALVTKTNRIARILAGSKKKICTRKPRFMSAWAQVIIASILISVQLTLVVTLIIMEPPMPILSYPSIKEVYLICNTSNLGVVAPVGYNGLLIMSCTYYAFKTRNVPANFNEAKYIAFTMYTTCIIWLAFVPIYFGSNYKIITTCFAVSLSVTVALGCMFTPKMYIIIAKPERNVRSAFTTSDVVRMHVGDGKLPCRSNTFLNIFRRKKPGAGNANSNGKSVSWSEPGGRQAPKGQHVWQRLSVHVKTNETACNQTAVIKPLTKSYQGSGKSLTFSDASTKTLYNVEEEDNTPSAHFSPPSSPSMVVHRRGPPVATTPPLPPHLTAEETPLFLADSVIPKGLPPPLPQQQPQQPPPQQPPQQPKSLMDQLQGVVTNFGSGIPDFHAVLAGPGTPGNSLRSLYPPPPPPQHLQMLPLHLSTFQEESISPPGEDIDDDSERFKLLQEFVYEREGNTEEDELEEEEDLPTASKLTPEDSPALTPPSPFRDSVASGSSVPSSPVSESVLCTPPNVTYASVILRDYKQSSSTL
T2 sequence (P41594 whole entry): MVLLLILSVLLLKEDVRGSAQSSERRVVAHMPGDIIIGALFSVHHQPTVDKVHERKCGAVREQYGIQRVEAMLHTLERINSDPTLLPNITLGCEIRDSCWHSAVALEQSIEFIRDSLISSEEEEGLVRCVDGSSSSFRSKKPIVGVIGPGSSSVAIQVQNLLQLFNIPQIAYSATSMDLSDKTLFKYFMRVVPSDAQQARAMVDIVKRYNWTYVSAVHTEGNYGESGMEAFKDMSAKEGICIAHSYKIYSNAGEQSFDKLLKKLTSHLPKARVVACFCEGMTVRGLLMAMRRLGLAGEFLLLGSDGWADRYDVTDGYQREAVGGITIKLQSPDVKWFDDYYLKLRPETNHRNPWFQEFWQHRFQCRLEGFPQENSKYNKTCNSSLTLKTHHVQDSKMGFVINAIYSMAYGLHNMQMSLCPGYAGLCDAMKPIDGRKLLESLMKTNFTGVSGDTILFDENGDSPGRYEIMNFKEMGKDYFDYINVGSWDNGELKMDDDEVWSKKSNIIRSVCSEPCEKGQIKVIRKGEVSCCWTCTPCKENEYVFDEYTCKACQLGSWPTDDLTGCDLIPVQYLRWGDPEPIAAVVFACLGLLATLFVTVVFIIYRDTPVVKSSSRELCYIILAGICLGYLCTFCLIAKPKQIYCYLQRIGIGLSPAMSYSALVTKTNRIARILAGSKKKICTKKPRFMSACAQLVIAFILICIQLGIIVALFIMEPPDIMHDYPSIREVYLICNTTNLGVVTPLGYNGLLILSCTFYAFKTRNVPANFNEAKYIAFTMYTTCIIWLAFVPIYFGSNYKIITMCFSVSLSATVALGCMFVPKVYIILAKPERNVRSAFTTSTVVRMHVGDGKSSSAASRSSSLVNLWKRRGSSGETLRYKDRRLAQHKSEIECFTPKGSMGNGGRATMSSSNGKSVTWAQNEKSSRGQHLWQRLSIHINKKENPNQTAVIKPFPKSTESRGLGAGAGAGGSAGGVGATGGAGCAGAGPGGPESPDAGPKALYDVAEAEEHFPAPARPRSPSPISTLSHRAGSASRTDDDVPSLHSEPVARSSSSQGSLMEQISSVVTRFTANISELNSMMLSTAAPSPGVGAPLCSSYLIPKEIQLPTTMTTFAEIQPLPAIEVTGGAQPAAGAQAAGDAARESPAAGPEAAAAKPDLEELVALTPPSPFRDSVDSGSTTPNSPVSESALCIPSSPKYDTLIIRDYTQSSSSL

| SMILES | Ratio [2] | Kp at 1 h [11] | concentration at 1 h [12] [nM] | concentration at 1 h [13] [nM] | Cp(f) [14] [%] | fraction unbound [15] | Intrinsic clearance [20] [mL/min] | Intrinsic clearance [22] [mL/min] | Intrinsic clearance [23] | EC50 [24] [nM] | IC50 [25] [nM] | Ki [26] [nM] | IC50 [27] [nM] | other results |
| --- | --- | --- | --- | --- | --- | --- | --- | --- | --- | --- | --- | --- | --- | --- |
| O=C(N[C@@H]1CCC[C@@H](NC(=O)c2ccccn2)C1)c1cccc(Cl)c1 | 0.67 | 0.34 | 170 | 500 | 11 | 0.22 | 41 | 9 | 1.1 | > 10000 | > 10000 | 205 | 62 | AUC [1]: 530 ng·h/mL; CL [3]: 85%; bioavailability [4]: 80%; AUC [5]: 260 ng·h/mL; half-life [6]: 0.6 h; Vd [7]: 3.4 L/kg; clearance [8]: 68.3 mL/min/kg; Cmax [9]: 220 ng/mL; Tmax [10]: 2 h; Cp(f) [16]: 14%; fraction unbound [17]: 0.13; logD [18]: 3.2; solubility kinetic at 4 h [19]: 240 µM (≈ 85.9 µg/mL); fraction unbound [21]: 0.065 |
| Cc1cccc(C(=O)N[C@H]2CCC[C@]3(CN=C(c4cccc(Cl)c4)O3)C2)n1 | 1.1 | 0.8 | 910 | 1180 | 0.2 | 0.003 | 48 | 12.5 | 13 | > 10000 | > 10000 |  | 23 | Activity [28]: Active; Kp at 1 h [29]: 0.5; concentration at 1 h [30]: 17 nM; concentration at 1 h [31]: 9 nM |
| O=C(N[C@H]1CCC[C@]2(CN=C(c3cccc(Cl)c3)O2)C1)c1ccccn1 | 1.6 | 1 | 1160 | 1160 | 0.3 | 0.005 | 160 | 8.8 | 13 | > 10000 | > 10000 | 178 | 115 | Kp at 1 h [32]: 0.6; concentration at 1 h [33]: 8 nM; concentration at 1 h [34]: 5 nM |
